Test results published in ChEMBL document CHEMBL1146380, “Synthesis, antimicrobial activity, and QSAR studies of furan-3-carboxamides” (2007).
In brackets after ≈: the same amount, converted by molar mass. Activity calls are given as the source filed them. The calls are words filed in the database; no cut-off is given here.

Assays:
Aspergillus niger = test: Antimicrobial activity against Aspergillus niger isolate by broth microdilution method; format: functional
Candida albicans = test: Antimicrobial activity against Candida albicans ATCC 44373 by broth microdilution method; format: functional
Procedure, shortened: (§1)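 Yeasts grown on potato dextrose agar. Inoculum was standardized by McFarland turbidity as for bacteria, into RPMI 1640 broth (M27-A2). DMSO-dissolved compound was tested in twofold dilutions from 320 to 1.25 at 35 °C for 24 h, in duplicate. MIC was the lowest concentration completely inhibiting visible growth. Fungicidal concentration was read by subculturing 20 µL from clear wells on Sabouraud dextrose agar at 35 °C.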

Saccharomyces cerevisiae = test: Antimicrobial activity against Saccharomyces cerevisiae ATCC 2601 by broth microdilution method; format: functional
Procedure, shortened: (§2)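 Organism grown on potato dextrose agar, with turbidity-standardized inoculum in RPMI 1640 broth (M27-A2). DMSO-dissolved compound was tested in twofold dilutions from 320 to 1.25 at 35 °C, incubated up to 72 h, in duplicate. MIC was the lowest concentration with no visible growth. Cidal concentration was read by subculturing 20 µL from clear wells on Sabouraud dextrose agar, incubated for the same period.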

Escherichia coli = test: Antimicrobial activity against Escherichia coli ATCC 25922 by broth microdilution method; format: functional
Procedure, shortened: (§3)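 Bacteria grown overnight on Mueller–Hinton agar. Colonies were suspended in saline to McFarland turbidity (about 10^8 cfu/mL), diluted 1:100 in saline, then 1:20 in Mueller–Hinton broth, giving 5 · 10^4 cfu/mL per well. DMSO-dissolved compound was tested in twofold dilutions from 320 to 1.25 at 35 °C for 24 h. MIC was the lowest concentration with no visible turbidity (M7-A4). Bactericidal concentration was read by subculturing clear wells on Mueller–Hinton agar.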

Scedosporium boydii = test: Antimicrobial activity against Pseudallescheria boydii isolate by broth microdilution method; format: functional
Staphylococcus aureus = test: Antimicrobial activity against Staphylococcus aureus ATCC 25923 by broth microdilution method; format: functional; procedure, shortened: as §3
Fusarium solani = test: Antimicrobial activity against Fusarium solani isolate by broth microdilution method; format: functional
Aspergillus terreus = test: Antimicrobial activity against Aspergillus terreus isolate by broth microdilution method; format: functional
Aspergillus fumigatus = test: Antimicrobial activity against Aspergillus fumigatus isolate by broth microdilution method; format: functional
Prototheca zopfii = test: Antimicrobial activity against Prototheca zopfii by broth microdilution method; format: functional; procedure, shortened: as §2
Sporothrix schenckii = test: Antimicrobial activity against Sporothrix schenckii ATCC 1146 by broth microdilution method; format: functional
Nakaseomyces glabratus = test: Antimicrobial activity against Candida glabrata […] by broth microdilution method; format: functional; procedure, shortened: as §1
[1] = system: Salmonella enterica subsp. enterica serovar Setubal; test: (§4) Antimicrobial activity against Salmonella setubal ATCC 19196 by broth microdilution method; format: functional; procedure, shortened: as §3
[2] = as §4; format: functional, Salmonella enterica subsp. enterica serovar Setubal; details: Salmonella enterica; procedure, shortened: as §3
Pseudomonas aeruginosa = test: Antimicrobial activity against Pseudomonas aeruginosa ATCC 27853 by broth microdilution method; format: functional; procedure, shortened: as §3
Rhizopus arrhizus = test: Antimicrobial activity against Rhizopus oryzae isolate by broth microdilution method; format: functional
Klebsiella pneumoniae = test: Antimicrobial activity against Klebsiella pneumoniae ATCC 1003 by broth microdilution method; format: functional; procedure, shortened: as §3
Candida dubliniensis = test: Antimicrobial activity against Candida dubliniensis CBS 7987 by broth microdilution method; format: functional; procedure, shortened: as §1
Aspergillus flavus = test: Antimicrobial activity against Aspergillus flavus isolate by broth microdilution method; format: functional
[3] = system: Cryptococcus deneoformans; test: Antimicrobial activity against Cryptococcus neoformans var.neoformans serotype D ATCC 28952 by broth microdilution method; format: functional; procedure, shortened: as §2

MIC (Escherichia coli) [µg/mL] | MIC (Scedosporium boydii) [µg/mL] | MIC (Staphylococcus aureus) [µg/mL] | MIC (Fusarium solani) [µg/mL] | MIC (Aspergillus terreus) [µg/mL] | MIC (Prototheca zopfii) [µg/mL] | MIC (Sporothrix schenckii) [µg/mL] | MIC [2] [µg/mL] | MIC (Pseudomonas aeruginosa) [µg/mL] | MIC (Rhizopus arrhizus) [µg/mL] | MIC (Klebsiella pneumoniae) [µg/mL] | MIC [3] [µg/mL] | SMILES | Activity (Aspergillus niger) | Activity (Candida albicans) | Activity (Escherichia coli) | MFC (Scedosporium boydii) [µg/mL] | Activity (Staphylococcus aureus) | Activity (Fusarium solani) | Activity (Aspergillus terreus) | Activity [1] | other results
320 (≈ 1140 µM) | 160 (≈ 571 µM) | 320 (≈ 1140 µM) | 320 (≈ 1140 µM) | 320 (≈ 1140 µM) | 320 (≈ 1140 µM) | 160 (≈ 571 µM) | 320 (≈ 1140 µM) | 160 (≈ 571 µM) | 320 (≈ 1140 µM) | 320 (≈ 1140 µM) | 320 (≈ 1140 µM) | Cc1ccc(S(=O)(=O)NNC(=O)c2ccoc2)cc1 | inactive | inactive | inactive | 160 (≈ 571 µM) | inactive | inactive | inactive | inactive | MFC (Saccharomyces cerevisiae): 320 µg/mL (≈ 1140 µM); MIC (Saccharomyces cerevisiae): 160 µg/mL (≈ 571 µM); MFC (Aspergillus fumigatus): 320 µg/mL (≈ 1140 µM); MIC (Aspergillus fumigatus): 320 µg/mL (≈ 1140 µM); Activity (Prototheca zopfii): inactive; Activity (Sporothrix schenckii): inactive; Activity (Nakaseomyces glabratus): inactive; MBC (Pseudomonas aeruginosa): 320 µg/mL (≈ 1140 µM); Activity (Rhizopus arrhizus): inactive; Activity (Klebsiella pneumoniae): inactive; Activity (Candida dubliniensis): inactive; Activity (Aspergillus flavus): inactive; MIC (Aspergillus flavus): 320 µg/mL (≈ 1140 µM); MFC [3]: 320 µg/mL (≈ 1140 µM)
320 (≈ 1800 µM) | 320 (≈ 1800 µM) | 160 (≈ 898 µM) | 320 (≈ 1800 µM) | – | 160 (≈ 898 µM) | 160 (≈ 898 µM) | 320 (≈ 1800 µM) | 160 (≈ 898 µM) | 320 (≈ 1800 µM) | 320 (≈ 1800 µM) | 20 (≈ 112 µM) | O=C(Nc1nc[nH]n1)c1ccoc1 | – | – | inactive | 320 (≈ 1800 µM) | – | inactive | inactive | inactive | MIC (Aspergillus niger): 320 µg/mL (≈ 1800 µM); MFC (Candida albicans): 80 µg/mL (≈ 449 µM); MIC (Candida albicans): 80 µg/mL (≈ 449 µM); MFC (Saccharomyces cerevisiae): 320 µg/mL (≈ 1800 µM); MIC (Saccharomyces cerevisiae): 160 µg/mL (≈ 898 µM); MBC (Staphylococcus aureus; read-out: MFC): 160 µg/mL (≈ 898 µM); Activity (Aspergillus fumigatus): inactive; MIC (Aspergillus fumigatus): 320 µg/mL (≈ 1800 µM); MFC (Prototheca zopfii): 160 µg/mL (≈ 898 µM); MFC (Sporothrix schenckii): 320 µg/mL (≈ 1800 µM); MFC (Nakaseomyces glabratus): 80 µg/mL (≈ 449 µM); MIC (Nakaseomyces glabratus): 80 µg/mL (≈ 449 µM); MBC (Pseudomonas aeruginosa): 320 µg/mL (≈ 1800 µM); Activity (Rhizopus arrhizus): inactive; MBC (Klebsiella pneumoniae; read-out: MFC): 320 µg/mL (≈ 1800 µM); MFC (Candida dubliniensis): 80 µg/mL (≈ 449 µM); MIC (Candida dubliniensis): 40 µg/mL (≈ 225 µM); Activity (Aspergillus flavus): inactive; MFC [3]: 80 µg/mL (≈ 449 µM)
320 (≈ 1580 µM) | 320 (≈ 1580 µM) | 320 (≈ 1580 µM) | 320 (≈ 1580 µM) | 320 (≈ 1580 µM) | 320 (≈ 1580 µM) | 320 (≈ 1580 µM) | 320 (≈ 1580 µM) | 320 (≈ 1580 µM) | 320 (≈ 1580 µM) | 320 (≈ 1580 µM) | 320 (≈ 1580 µM) | O=C(NCc1ccccn1)c1ccoc1 | inactive | inactive | inactive | 320 (≈ 1580 µM) | inactive | inactive | inactive | inactive | Activity (Saccharomyces cerevisiae): inactive; Activity (Aspergillus fumigatus): inactive; Activity (Prototheca zopfii): inactive; Activity (Sporothrix schenckii): inactive; Activity (Nakaseomyces glabratus): inactive; Activity (Pseudomonas aeruginosa): inactive; Activity (Rhizopus arrhizus): inactive; Activity (Klebsiella pneumoniae): inactive; Activity (Candida dubliniensis): inactive; MFC (Aspergillus flavus): 320 µg/mL (≈ 1580 µM); MIC (Aspergillus flavus): 320 µg/mL (≈ 1580 µM); Activity [3]: inactive
320 (≈ 1490 µM) | 160 (≈ 747 µM) | 320 (≈ 1490 µM) | 320 (≈ 1490 µM) | 320 (≈ 1490 µM) | 160 (≈ 747 µM) | 320 (≈ 1490 µM) | 320 (≈ 1490 µM) | 320 (≈ 1490 µM) | 320 (≈ 1490 µM) | 320 (≈ 1490 µM) | 160 (≈ 747 µM) | N=C(NC(=O)c1ccoc1)c1ccccc1 | inactive | inactive | inactive | 160 (≈ 747 µM) | inactive | inactive | – | inactive | MIC (Aspergillus niger): 320 µg/mL (≈ 1490 µM); Activity (Saccharomyces cerevisiae): inactive; MFC (Aspergillus terreus): 320 µg/mL (≈ 1490 µM); MFC (Aspergillus fumigatus): 320 µg/mL (≈ 1490 µM); MIC (Aspergillus fumigatus): 320 µg/mL (≈ 1490 µM); MFC (Prototheca zopfii): 320 µg/mL (≈ 1490 µM); MFC (Sporothrix schenckii): 320 µg/mL (≈ 1490 µM); Activity (Nakaseomyces glabratus): inactive; Activity (Pseudomonas aeruginosa): inactive; MFC (Rhizopus arrhizus): 320 µg/mL (≈ 1490 µM); Activity (Klebsiella pneumoniae): inactive; Activity (Candida dubliniensis): inactive; Activity (Aspergillus flavus): inactive; MFC [3]: 320 µg/mL (≈ 1490 µM)
